About 310 (0.097%) of roughly 320,000 compounds were called active.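 The calls were made as follows: active = mean replicate activation of at least 60% and every replicate at or above 60%; inconclusive = mean or all-replicate condition met, but not both; inactive = mean below 60% and not all replicates reaching 60%.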 The full list was thinned out, with actives kept by preference.
Assay: enhancers of HDL lipid transfer via mSR-BI – ldlA[mSR-BI] CHO cells, DiI fluorescence, primary screen (AID 504775);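 also: 0% = median plate neutral-control signal and 100% = twice that signal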
Details: DiI-HDL uptake fluorescence, 3 h, at 12.5 µM, hits give high values, 100 = double the neutral-control signal
Method in brief: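 Material – SR-BI-overexpressing, LDLR-lacking CHO cells · Medium – BSA-supplemented, HEPES-buffered Ham's F12, pH 7.4 · Doses – single concentration · Times – compound with DiI-HDL co-incubation, 3 h at 37 °C · Measured by – bottom-read fluorescence, 550/595 nm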

activation, inactive:
Oc1ccc(-c2nc3ccccc3nc2-c2ccc(O)cc2O)c(O)c1 -26%
O=C1NC(=O)C(CCc2ccccc2)(c2ccccc2)N1 (configuration not stated) 20.8%
O=C1OC(Oc2ccc(Br)cc2)(c2ccccc2)c2ccccc21 (configuration not stated) -0.981%
Nc1ccc2c(c1)C(=Cc1cccnc1)c1ccccc1-2 -10.7%
CCOC(=O)CCC(NC(=O)c1ccc(CNc2nc3cc(C(F)(F)F)ccc3nc2C(=O)OCC)cc1)C(=O)OCC (configuration not stated) -43.7%
O=C1OC(Cc2ccccc2)C(c2ccccc2)C1=O (configuration not stated) 5.71%
CCc1c(Nc2ccccc2C)nc(N)[nH]c1=O -3.67%
O=C1CC(c2ccccc2)C(c2ccccc2)=NN1 (configuration not stated) 1.49%
CCCCNCCS(=O)(=O)NCc1ccccc1 2.76%
CCCCN1CC(COCc2ccccc2)OCCS1(=O)=O (configuration not stated) 17.3%
CC(C)C(c1nnnn1C1CCCCC1)N1CCN(C(=O)c2ccco2)CC1 (configuration not stated) 4.65%
N=C1c2ccccc2-c2ccccc21 9.24%
Cc1ccc(OCCNC(=O)c2cccc(S(=O)(=O)N3CCN(Cc4ccccc4)CC3)c2)cc1 -20.6%
CCOc1ccc(CCNC(=O)COC(=O)C2CCN(S(=O)(=O)c3ccccc3)CC2)cc1OCC -35%
O=C(O)c1ccc([N+](=O)[O-])cc1Sc1ccsc1 -7.71%
CCCCNC1(C#N)CCN(Cc2ccccc2)CC1 2.1%
CN(CCc1ccccc1)C(=O)c1cccc(NC(=O)Cc2cccc(NC(=O)C3CCCN(C(=O)CCc4ccccc4)C3)c2)c1 (configuration not stated) -78.5%
NC(=O)C1(Nc2ccc([N+](=O)[O-])cc2)CCCC1 -13.2%
CC/C(=C(/c1ccccc1)c1ccc(OCC[N+](C)(C)C)cc1)c1ccccc1 44.1%
COc1ccc2nc(N3C(=O)C(O)=C(C(=O)c4ccco4)C3c3ccco3)sc2c1 (configuration not stated) 2.11%
CCOC(=O)C(Cc1ccc(N)cc1)N1C(=O)c2ccccc2C1=O (configuration not stated) -16%
C[C@@H]1NS(=O)(=O)c2cc(Cl)ccc2O[C@@H]1c1ccccc1 -33.6%
FC(F)(F)c1ccc(-c2cccc3c2C2CC3CCN2Cc2ccccc2)cc1 (configuration not stated) 20.1%
COc1ccc(C2C(C(C)=O)=C(O)C(=O)N2Cc2cccnc2)cc1 (configuration not stated) 30%
CCOC(=O)[C@H]1[C@H]2COc3ccc(Cl)cc3[C@@H]2N2C(=O)c3cc(C)ccc3NC(=O)[C@@]12C 5.05%
Oc1cccc(CCc2ccccn2)c1 0.288%
O=C(Nc1c(Br)cc2c(c1Br)Cc1cc([N+](=O)[O-])ccc1-2)C(Cl)Cl -60.9%

Reference: PubChem BioAssay AID504775 (Broad Institute, 2011)
